We go through six compounds from PubChem BioAssay AID504733 (Southern Research Specialized Biocontainment Screening …, 2011).

The assay has as its system E. coli UTI89 capsule, orcinol OD572. The assay can be described thus: E. coli capsule biogenesis inhibitors, orcinol readout, confirmation, orthogonal assay, orcinol colorimetric, UTI89 strain, 100 µM (AID 504733). The note with it: at 100 µM; stronger effect = lower value. A digest of the protocol:
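System: UPEC UTI89 or ΔkpsM mutant bacteria; Medium: pH 5 Tris buffer for capsule release; Times: acid hydrolysis of precipitated polysaccharide 1 h at 80 °C, pH 2; Signal: orcinol colorimetric reaction, absorbance at 572 nm; Measure: surface capsule polysaccharide amount from orcinol absorbance; Control set: no-compound cultures and ΔkpsM mutant.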

As for `CC1=NN2C(=N)/C(=C\c3ccc(SCc4ccco4)o3)C(=O)N=C2S1`, the capsule formation is 20.2%.
Under `O=C(NCc1cc([N+](=O)[O-])ccc1O)c1cccnc1Sc1ccccc1Cl` stands 18.6%; under `O=C(Nc1ccncc1)c1ccc2ncsc2c1`, 19.1%; under `CCOc1ccc(-c2cc(NC(=O)c3c(F)cccc3F)c(C(=O)O)s2)cc1`, 9.04%.
Under `O=C(ONc1ccc(N=NC(=O)c2ccccc2O)cc1)c1ccccc1` stands 16%.
As for `COc1ccc2nc(NC(=O)c3ccc(Br)s3)sc2c1`, the figure is 24.5%.
